Results: ChEMBL document CHEMBL4028911, “Discovery of a Small-Molecule Bromodomain-Containing Protein 4 (BRD4) Inhibitor That Induces AMP-Activated Protein Kinase-Modulated Autophagy-Associated Cell Death in Breast Cancer” (J Med Chem, 2017)
pIC50: −log10 of the molar value. Calls of active or inactive are those of the source. No cut-off for these calls is given here.

What was measured:
[1] = biological target: T1, Bromodomain-containing protein 4 (Homo sapiens, UniProt O60885); assay: Inhibition of BRD4 in human MCF7 cells assessed as downregulation of AKT phosphorylation at thr308 at 1.5 uM measured up to 36 hrs by Western blot analysis; assay type: cell-based
In short: (§1)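 MCF-7 (1.5 μM) or MDA-MB-231 (3 μM) cells treated for indicated times. Adherent and floating cells lysed in RIPA with 1 mM PMSF. Equal protein run on 10-15% SDS-PAGE, blotted to PVDF, blocked in milk or BSA, HRP/ECL detection. β-actin loading control.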

[2] = biological target: T1, Bromodomain-containing protein 4; assay: Inhibition of BRD4 interaction with p53 in human MDA-MB-231 cells at 3 uM by co-immunoprecipitation assay; assay type: cell-based
In short: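 Cells lysed in RIPA buffer (40 mM Tris-HCl pH 7.5, 150 mM NaCl, 0.5% NP-40, 5% glycerol, 10 mM NaF, protease inhibitors). Lysates incubated overnight at 4 °C with BRD4 or p53 antibody plus protein A/G beads, washed 3 times, resolved on 10% SDS-PAGE and blotted for AMPKα or p53.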

[3] = biological target: T1, Bromodomain-containing protein 4; assay: Inhibition of BRD4 in human MDA-MB-231 cells assessed as reduction in ULK1 protein expression at 3 uM up to 36 hrs by Western blot analysis; assay type: cell-based; in short: as §1
MDA-MB-231 [4] = assay: Induction of autophagy in human MDA-MB-231 cells assessed as downregulation of p62/SQSTM1 expression at 3 uM in presence of ATG5 siRNA by Western blot analysis; assay type: functional, cell-based
MDA-MB-231 [5] = assay: Induction of autophagy in human MDA-MB-231 cells assessed as increase in LC3B puncta at 3 uM after 24 hrs by DAPI-staining based immunocytochemistry; assay type: functional, cell-based
In short: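 MDA-MB-231 cells treated with 3 μM for 24 h. Blocked in PBS with 1.5% goat serum, anti-LC3B (1:200 in PBS/1% BSA) overnight at 4 °C, then FITC secondary 1 h at room temperature. DAPI counterstain; LC3B puncta scored by fluorescence microscopy.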

MDA-MB-231 [6] = assay: Effect on AKT expression in human MDA-MB-231 cells at 3 uM measured up to 36 hrs by Western blot analysis; assay type: ADME, cell-based; details: mda-mb-231, 36 h
In short: (§2)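 MCF-7 (1.5 µM) or MDA-MB-231 (3 µM) cells treated for indicated times. Adherent and floating cells lysed in RIPA with 1 mM PMSF, 4°C for 1 h. Equal protein run on 10-15% SDS-PAGE, transferred to PVDF, blocked with milk or BSA, probed with primary then HRP secondary antibodies, ECL detection; β-actin as loading control.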

[7] = biological target: T1, Bromodomain-containing protein 4; assay: Inhibition of BRD4 in human MCF7 cells assessed as downregulation of AKT phosphorylation at ser473 at 1.5 uM measured up to 36 hrs by Western blot analysis; assay type: cell-based; in short: as §1
[8] = biological target: T2, Bromodomain-containing protein 2 (Homo sapiens, UniProt P25440); assay: Inhibition of recombinant human N-terminal GST-tagged BRD2 bromodomain-2 (339 to 459 residues) expressed in Escherichia coli expression system after 120 mins by TR-FRET assay
In short: (§3)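 TR-FRET bromodomain binding. Recombinant BRD domain, BET ligand and test agent in 20 μl assay buffer with 1% DMSO final. Incubated 120 min at room temperature. Blank lacks BET ligand.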

Homo sapiens = species: Homo sapiens; assay: Increase in p53 interaction with AMPK in human MCF7 cells at 1.5 uM by co-immunoprecipitation assay; assay type: cell-based
In short: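 Cells left untreated or treated, then lysed in RIPA (40 mM Tris-HCl pH 7.5, 150 mM NaCl, 0.5% NP-40, protease inhibitors, 5% glycerol, 10 mM NaF). Lysates incubated overnight at 4°C with BRD4 or p53 antibodies plus protein A/G beads, washed 3 times, resolved on 10% SDS-PAGE. Blots probed for p53 and AMPKα; inputs checked for BRD4, p53 and AMPKα.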

MDA-MB-468 = assay: Induction of autophagy in human MDA-MB-468 cells assessed as upregulation of beclin1 expression measured up to 48 hrs by Western blot analysis; assay type: functional, cell-based
[9] = biological target: T1, Bromodomain-containing protein 4; assay: Inhibition of BRD4 in human MCF7 cells assessed as reduction in ULK1 protein expression at 1.5 uM up to 36 hrs by Western blot analysis; assay type: cell-based; in short: as §1
[10] = biological target: T1, Bromodomain-containing protein 4; assay: Inhibition of recombinant human BRD4 bromodomain-2 (342 to 460 residues) expressed in Escherichia coli expression system after 120 mins by TR-FRET assay
MCF7 [11] = assay: Antitumor activity against human MCF7 cells xenografted in nude BALB/c mouse assessed as reduction in tumor weight at 25 to 100 mg/kg, ig administered once a day for 24 days measured every 3 days relative to control; assay type: functional, organism-based
In short: (§4)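 Female BALB/c nude mice, 6-8 weeks, 20-22 g, injected subcutaneously with 5×10^6 MCF-7 or MDA-MB-231 cells. At 100 mm³ tumor volume (V = L×W²/2), split into four groups: 25, 50 or 100 mg/kg intragastric once daily for 24 or 27 days, or vehicle. Tumor volume and body weight measured every 3 days; tumors excised and weighed at end. MCF-7 n=7, MDA-MB-231 n=6 per group.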

[12] = biological target: T1, Bromodomain-containing protein 4; assay: Inhibition of recombinant human BRD4 bromodomain-1 (49 to 170 residues) expressed in Escherichia coli expression system after 120 mins by TR-FRET assay
MCF7 [13] = assay: Antitumor activity against human MCF7 cells xenografted in nude BALB/c mouse assessed as tumor growth inhibition at 25 to 100 mg/kg, ig administered once a day for 24 days measured every 3 days relative to control; assay type: functional; in short: as §4
MCF7 [14] = assay: Effect on mTOR expression in human MCF7 cells at 1.5 uM measured up to 36 hrs by Western blot analysis; assay type: ADME, cell-based; details: mcf7, 36 h; in short: as §2
MDA-MB-231 [15] = assay: Induction of autophagy in GFP-LC3 fused human MDA-MB-231 cells assessed as increase in LC3 puncta at 3 uM by fluorescence microscopy; assay type: functional, cell-based
In short: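 MCF-7 or MDA-MB-231 cells transfected with eGFP-LC3 plasmid, then treated with 1.5 or 3 µM respectively for 24 h. LC3 puncta viewed by fluorescence microscopy.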

MDA-MB-231 [16] = assay: Antitumor activity against human MDA-MB-231 cells xenografted in nude BALB/c mouse assessed as tumor growth inhibition at 25 to 100 mg/kg, ig administered once a day for 27 days measured every 3 days relative to control; assay type: functional; in short: as §4
Mus musculus = assay: Toxicity in BALB/c mouse xenografted with human MCF7 cells assessed as effect on body weight at 25 to 100 mg/kg, ig administered once a day for 24 days measured every 3 days; assay type: organism-based; details: in vivo, po
In short: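 Female BALB/c nude mice (6-8 weeks, 20-22 g) with subcutaneous MCF-7 or MDA-MB-231 xenografts (5×10^6 cells). At 100 mm3, given 25, 50 or 100 mg/kg intragastrically once daily, or vehicle, for 24 or 27 days. Body weight recorded every 3 days. MCF-7 n=7, MDA-MB-231 n=6 per group.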

[17] = biological target: T2, Bromodomain-containing protein 2; assay: Inhibition of recombinant human N-terminal GST-tagged BRD2 bromodomain-1 (65 to 187 residues) expressed in Escherichia coli expression system after 120 mins by TR-FRET assay; in short: as §3

T2 sequence (P25440 whole entry, the tested form may be a part): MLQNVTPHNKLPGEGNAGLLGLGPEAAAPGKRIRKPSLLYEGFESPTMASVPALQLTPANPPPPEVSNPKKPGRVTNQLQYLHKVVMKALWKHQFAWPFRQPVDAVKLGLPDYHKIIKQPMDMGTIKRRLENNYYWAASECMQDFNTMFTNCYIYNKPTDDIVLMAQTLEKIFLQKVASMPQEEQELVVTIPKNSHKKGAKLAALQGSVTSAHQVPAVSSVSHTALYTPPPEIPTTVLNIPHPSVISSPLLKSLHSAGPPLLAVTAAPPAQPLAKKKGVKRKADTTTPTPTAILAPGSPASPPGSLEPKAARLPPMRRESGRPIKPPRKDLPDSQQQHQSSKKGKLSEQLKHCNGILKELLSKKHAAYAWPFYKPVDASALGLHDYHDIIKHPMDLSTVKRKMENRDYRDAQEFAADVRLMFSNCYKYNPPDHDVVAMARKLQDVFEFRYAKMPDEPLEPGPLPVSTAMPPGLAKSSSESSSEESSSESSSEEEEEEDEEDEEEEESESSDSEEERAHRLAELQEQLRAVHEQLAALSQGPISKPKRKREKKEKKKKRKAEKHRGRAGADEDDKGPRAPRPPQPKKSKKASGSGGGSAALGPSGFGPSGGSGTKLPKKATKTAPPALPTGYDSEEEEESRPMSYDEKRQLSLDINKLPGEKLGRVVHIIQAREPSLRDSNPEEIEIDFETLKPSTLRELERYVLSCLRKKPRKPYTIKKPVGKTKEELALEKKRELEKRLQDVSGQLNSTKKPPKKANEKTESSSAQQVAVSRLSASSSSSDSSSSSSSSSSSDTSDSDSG

inhibition [1]: Active
inhibition [2]: inactive
inhibition [3]: Active
inhibition [7]: Active
pIC50 [8]: < 4.00
inhibition [9]: Active
pIC50 [10]: 6.03
pIC50 [12]: 6.33
pIC50 [17]: 4.61
SMILES: Cc1cc(-c2nc3sc4c(c3c(=O)[nH]2)CCN(C)C4)cc(C)c1O
Activity (MDA-MB-231 [4]): inactive
Activity (MDA-MB-231 [5]): Active
Activity (MDA-MB-231 [6]): Non-Toxic
Activity (Homo sapiens): Active
Activity (MDA-MB-468): inactive
Activity (MCF7 [11]): Active
TGI (MCF7 [13]): 80%
Activity (MCF7 [14]): Non-Toxic
Activity (MDA-MB-231 [15]): Active
TGI (MDA-MB-231 [16]): 76%
Activity (Mus musculus): Non-Toxic
